Screening data: PubChem, several laboratories
Compounds with a hit are over-represented: about 1.6% of the library has one in this group of screens.
Rpn11 inh – inhibitors of human proteasome Rpn11; O00487; human 26S proteasome, Ub4-pepOG fluorescence polarization; 20S core pre-blocked with epoxomicin; calls only at 20 µM; hit rate 0.59% among 360,000;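 active = inhibition at 20 µM, scaled to each plate's controls, above about 33%, limit read from the data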
HNF4A DNA FP – change in binding of human HNF4 alpha to DNA. P41235. activity change, % at 10 µM. HNF4a-FITC DNA binding, fluorescence polarization, 1 h. hit rate 0.3% among 360,000; in the data active = activity change above about 30%, passing the limit was not always enough
TPT1 inhibitor – inhibitors of Candida albicans tRNA 2'-phosphotransferase TPT1. recombinant caTPT1, FP RNA substrate dephosphorylation. inhibition, % at 5 µM. hit rate 0.81% among 300,000. AID 1962;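 active = inhibition above the mean of all tested compounds plus 3 SD, set per screening campaign, cut at about 24% in these data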
PKA-R2B activ – activators of human PKA-R2B complex. P22694+P31323. PKA-R2B holoenzyme dissociation, Cy5-IP20 fluorescence polarization; R2B truncated from residue 108, S112A mutant; 0% DMSO only, 100% 113 µM cGMP. activation, % at 11.4 µM. hit rate 0.079% among 340,000;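 active = activation above a cutoff set at the mean over all compounds plus 3 SD, cut at about 18% in these data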;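 note: higher means more holoenzyme dissociation and a rise in polarization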
CSN inh – CSN deneddylation inhibition; Q92905; Purified CSN, SCF-Nedd8-OG deneddylation, fluorescence polarization; inhibition, % at 12.5 µM; hit rate 0.38% among 360,000; AID 651999;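 active = pattern-corrected inhibition above about 35%, with an unprinted fluorescence ratio check between 0.5 and 1.5, limit read from the data, passing the limit was not always enough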
Target sequence (Q92905 whole entry, looked up, one chain of several): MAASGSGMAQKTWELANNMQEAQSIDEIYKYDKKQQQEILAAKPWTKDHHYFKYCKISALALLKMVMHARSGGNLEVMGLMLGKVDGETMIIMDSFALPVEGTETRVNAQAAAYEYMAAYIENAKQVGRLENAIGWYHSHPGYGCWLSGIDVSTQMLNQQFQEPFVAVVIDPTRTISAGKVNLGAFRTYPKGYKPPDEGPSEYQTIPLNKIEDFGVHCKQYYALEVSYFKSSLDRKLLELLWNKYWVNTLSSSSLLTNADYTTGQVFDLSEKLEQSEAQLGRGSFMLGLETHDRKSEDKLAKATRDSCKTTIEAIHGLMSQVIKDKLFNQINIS
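Assay system: Purified human Csn5 enzyme expressed in HEK293T cells | Amount: Enzyme 0.24 nM | Measured by: Fluorescence polarization readout | Medium: Tris/NaCl/DTT buffer, pH 7.5 | Compound dosing: One concentration, 12.5 µM, 0.25% DMSO | Times: 90 min incubation of compound, enzyme and substrate at room temperature | Control set: no-enzyme wells high, enzyme-with-substrate wells low | Read-out: % inhibition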
PKA-R1A act – activates the PKA-R1A holoenzyme complex; PKA-R1A dissociation, Cy5-IP20 fluorescence polarization; scaled: DMSO 0%, 113 µM cGMP 100%; activation, % at 11.4 µM; hit rate 0.083% among 340,000;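 active = percent activation above the mean of all tested compounds plus 3 SD, cut at about 19% in these data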;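 note: higher means more PKAc released from R1A so a rise in polarization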
R2B FP artifact – fluorescence polarization artifact in PKA-R2B activator counter-screen; hit rate 6% among 270; AID 504796; activation, % at 11.4 µM; shares compounds with PKA-R2B activ; FP artifact counterscreen; in the data active = activation above about 20%;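 note: Cy5 labelled IP20 peptide probe with compound but no PKA protein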
PKA-R2B confirm – PKA-R2B complex activation, confirmation | activation, % at 11.4 µM | fluorescence polarization | shares compounds with PKA-R2B activ | hit rate 9% among 270; in the data active = activation above about 19%
R1A FP artifact – FP assay interference, PKA-R1A counter-screen; Cy5-IP20 peptide alone, fluorescence polarization artifact counterscreen; hit rate 7% among 280; activation, % at 11.4 µM; AID 504799; shares compounds with PKA-R1A act;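 active = mean activation over triplicate runs exceeds the adjusted cutoff derived for the parent primary screen, cut at about 19% in these data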;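 note: no PKA protein present so any polarization rise reflects compound interference; higher means stronger polarization artifact and likely false positive in parent screen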
PKA-R1A act conf – confirmation of PKA-R1A complex activators; shares compounds with PKA-R1A act; Cy5-IP20 fluorescence polarization, PKA-R1A holoenzyme dissociation; activation, % at 11.4 µM; hit rate 9% among 280;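 active = mean activation over replicate wells exceeds the adjusted hit threshold taken from the earlier primary screen, cut at about 20% in these data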
Target sequence (P00514 whole entry, looked up): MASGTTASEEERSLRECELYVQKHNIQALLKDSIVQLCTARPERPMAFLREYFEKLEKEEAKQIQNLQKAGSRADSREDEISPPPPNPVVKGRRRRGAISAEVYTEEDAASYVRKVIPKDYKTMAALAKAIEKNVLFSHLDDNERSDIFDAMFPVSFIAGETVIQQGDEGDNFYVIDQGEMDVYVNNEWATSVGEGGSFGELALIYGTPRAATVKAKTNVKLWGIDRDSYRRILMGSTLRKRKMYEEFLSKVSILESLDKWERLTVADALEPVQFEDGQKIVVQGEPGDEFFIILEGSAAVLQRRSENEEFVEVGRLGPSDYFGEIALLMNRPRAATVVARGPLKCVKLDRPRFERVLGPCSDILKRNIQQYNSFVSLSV
Of the large screens only hits and unclear results are named; the others gave an inactive call (follow-up assays come after a bar, where shown).

O=C(C1CC1)N(CCc1ccccc1)Cc1nc2ccccc2c(=O)[nH]1	none
COCCNC(=O)C1(C)CCCN(C(=O)c2cccc(C#N)c2)C1 (stereo unspecified)	none (no result: TPT1 inhibitor, PKA-R2B activ, PKA-R1A act)
N#Cc1c(SCC(=O)Nc2ccc(C(F)(F)F)cc2)sc2c(O)cc(=O)[nH]c12	none
CCc1cc(C(=O)OC)c(NC(=O)CC2NCCNC2=O)s1 (stereo unspecified)	PKA-R1A act 25 | R1A FP artifact inactive | PKA-R1A act conf inactive
Cc1ccc(S(=O)(=O)NCCn2cnc([N+](=O)[O-])n2)cc1	PKA-R1A act 21.3 | R1A FP artifact inactive | PKA-R1A act conf inactive
CSCC[C@H](NC(=O)c1nn(C)c(=O)c2ccccc12)c1nc2ccccc2[nH]1	PKA-R1A act 20 | R1A FP artifact inactive | PKA-R1A act conf inactive
Cc1ccc(S(=O)(=O)NN=Cc2ccco2)cc1	PKA-R1A act 21.9 (no result: TPT1 inhibitor) | R1A FP artifact inactive | PKA-R1A act conf inactive
CC1CCC2(CC1)NC(=S)N(c1ccccc1)N2 (stereo unspecified)	PKA-R1A act 19 | R1A FP artifact inactive | PKA-R1A act conf inactive
CCOc1ccccc1Nc1cc(C)c2cccc(C)c2n1	none
O=c1c(Cl)c(NCc2ccccc2Cl)cnn1C12CC3CC(CC(C3)C1)C2	PKA-R1A act 19 | R1A FP artifact inactive | PKA-R1A act conf inactive
CC(=O)Nc1ccc(C(=O)OCc2ccc(Cl)cc2)cc1	none
CCCCS(=O)(=O)N1CCCC(C(=O)Nc2ccc3c(c2)CCC3)C1 (stereo unspecified)	PKA-R1A act 18.8 | R1A FP artifact inactive | PKA-R1A act conf inactive
CCCNC(=O)COc1ccc2c(=O)c(Oc3ccccc3F)coc2c1	none
COc1ccc(C2=NN(c3ccccc3)C(c3ccc(OC)c(OC)c3)C2)cc1 (stereo unspecified)	none
Cc1cc(C)c2c(CC(=O)NNC(=O)c3ccccc3)coc2c1	PKA-R1A act 27 | R1A FP artifact inactive | PKA-R1A act conf inactive
CN1/C(=C\C=N\O)C(C)(C)c2ccccc21	none
C/C(=N/NC(=O)c1cccs1)c1ccc(NC(=O)COc2ccc(Cl)cc2)cc1	PKA-R1A act 19 | R1A FP artifact inactive | PKA-R1A act conf inactive
CCC(=O)N1CCN(c2ccc(NC(=S)NC(=O)c3cccc([N+](=O)[O-])c3)cc2)CC1	none
COC(=O)C1(C)Nc2ccccc2C(=O)N1c1ccccc1OC (stereo unspecified)	PKA-R1A act 23 | R1A FP artifact inactive | PKA-R1A act conf inactive
O=S1(=O)CCN(Cc2ccc(Cl)c(Cl)c2)CC1	none
COc1ccccc1-c1cc(C(=O)Nc2cccnc2)no1	PKA-R1A act 19 | R1A FP artifact inactive | PKA-R1A act conf inactive
CC(C)C(=O)N[C@@H]1c2ccccc2CC[C@@H]1OCc1ccccc1	none (no result: TPT1 inhibitor)
CCCC1Nc2ccc(C(=O)O)cc2C2C=CCC12 (stereo unspecified)	PKA-R2B activ 19, PKA-R1A act 23 | R2B FP artifact 21 | PKA-R2B confirm 20 | R1A FP artifact 21 | PKA-R1A act conf 24
CCOC(=O)C(C)Sc1nc(=O)n2cccc(C)c2n1 (stereo unspecified)	none
Cc1ccccc1COc1ccc2oc(C)c(C(=O)O)c2c1	PKA-R2B activ 42, PKA-R1A act 43 | R2B FP artifact 60 | PKA-R2B confirm 70 | R1A FP artifact 60 | PKA-R1A act conf 67
CCC(=O)Nc1ccc(C(=O)NNC(=O)COc2cccc(C)c2)cc1	PKA-R1A act 20 | R1A FP artifact inactive | PKA-R1A act conf inactive
COC(=O)C1(C)NC(c2ccccc2F)C2C(=O)N(c3ccccc3)C(=O)C21 (stereo unspecified)	none
CC(C)(C)c1ccc(S(=O)(=O)N2CCN(c3ccccn3)CC2)cc1	none
COc1ccc2[nH]c(=O)c(CN(C(C)=O)c3ccc(C)cc3C)cc2c1	none
COc1ccc(/C=C2/S/C(=N/S(=O)(=O)Cc3ccccc3)NC2=O)cc1OC	PKA-R1A act 23.2 | R1A FP artifact inactive | PKA-R1A act conf inactive
COc1ccc(CN(C)CC(=O)NC(=O)NCc2ccccc2)cc1OC	PKA-R1A act 21 | R1A FP artifact inactive | PKA-R1A act conf inactive
O=C(N/N=C/c1ccc([N+](=O)[O-])o1)C1CC1	none
CCOC(=O)c1ccccc1NC(=O)c1ccc(NS(C)(=O)=O)cc1	none
Cc1cc(NC(=O)CSCC(=O)OCC(=O)Nc2cc(C)c(C)cc2[N+](=O)[O-])no1	PKA-R1A act 19.6 | R1A FP artifact inactive | PKA-R1A act conf inactive
COc1ccc2oc(C(=O)OCC(=O)Nc3ccc(NC(C)=O)cc3)c(C)c2c1	PKA-R2B activ 25, PKA-R1A act 20 | R2B FP artifact inactive | PKA-R2B confirm inactive | R1A FP artifact inactive | PKA-R1A act conf inactive
CCC1=NN2C(=N)/C(=C/c3ccc(OS(=O)(=O)c4ccccc4)cc3)C(=O)N=C2S1	HNF4A DNA FP 33, PKA-R2B activ 29, PKA-R1A act 22 | R2B FP artifact 23 | PKA-R2B confirm 23 | R1A FP artifact 23 | PKA-R1A act conf 28
COc1ccc(N(CC(=O)NCCSc2ccccn2)S(=O)(=O)c2ccccc2)cc1OC	PKA-R1A act 21 | R1A FP artifact inactive | PKA-R1A act conf inactive
COc1cc2sc3ccc(-c4ccc(N(C)C)nc4)cc3c(=O)c2cc1OC	none (no result: Rpn11 inh, HNF4A DNA FP, PKA-R2B activ, CSN inh, PKA-R1A act)
CCN(CC(=O)Nc1ccccc1OC)C(=O)CSCc1ccc(C)cc1	PKA-R1A act 22 (no result: TPT1 inhibitor) | R1A FP artifact inactive | PKA-R1A act conf inactive
CCc1cc(=O)oc2cc(C)cc(OCC(=O)NCC(O)c3ccccc3)c12 (stereo unspecified)	none
CCN(CC)CCNC(=O)c1ccc(NC2=NC3CS(=O)(=O)CC3S2)cc1 (stereo unspecified)	PKA-R2B activ 18.6 | R2B FP artifact inactive | PKA-R2B confirm inactive
CCCC1=NN(c2ccc([N+](=O)[O-])cc2)C(=O)/C1=C/N(C)C	PKA-R1A act 19.1 | R1A FP artifact inactive | PKA-R1A act conf inactive
CN1C(=O)NC(c2ccccc2[N+](=O)[O-])C2=C1CCCC2=O (stereo unspecified)	none
COc1ccc(C(=O)C[n+]2cccc3cc(C)ccc32)cc1	PKA-R1A act 19 (not shown: Rpn11 inh) | R1A FP artifact inactive | PKA-R1A act conf inactive
